Tests used:
H1975 cells = assay: MTT antiproliferative assay, H1975; assay type: cell-based, human; conditions: ratio of IC50 BEAS-2B to H1975
How it was run: (§1)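 Cell culture: A549, PC9 and normal lung epithelial BEAS-2B in DMEM with 10% FBS and penicillin/streptomycin/amphotericin B; H1975 in RPMI-1640 with 10% FBS; all at 37 °C, 5% CO2. Log-phase cells seeded at 3 × 10^3/well overnight, then exposed to graded compound concentrations or DMSO for 72 h. MTT added for 4 h in the dark, crystals dissolved in DMSO, absorbance read at 490 nm; three parallel experiments.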

A549 cells [1] = assay: MTT antiproliferative assay, A549; assay type: cell-based, human; conditions: ratio of IC50 BEAS-2B to A549
How it was run: as §1

A549 cells [2] = assay: Cell cycle analysis, PI staining, flow cytometry; assay type: cell-based, human; conditions: A549, 48 h
How it was run: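 A549 cells were exposed to a range of test compound concentrations for 48 h. They were then washed in cold PBS, fixed in precooled 70% ethanol and held overnight at −20 °C. After a PBS wash, cells were stained for 30 min at room temperature in the dark with PI (50 μg/mL) plus RNase A (100 μg/mL). DNA content was read by flow cytometry.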

p-PI3K, p-AKT = assay: Western blot of PI3K and AKT; assay type: cell-based, human; conditions: 48 h
How it was run: (§2)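 Cells treated with the indicated concentrations of test compound for 48 h. Lysates were heat-denatured at 104 °C for 12 min, protein measured by BCA, and equal amounts run on SDS-PAGE and transferred to PVDF. Membranes were blocked 1 h with 5% BSA or milk, incubated with primary antibody overnight at 4 °C, then secondary 2 h at room temperature. Detection by ECL; bands quantified by densitometry.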

[3] = test system: cleaved-caspase 9, Bax, Bcl-2; assay: Western blot of apoptosis-related proteins; assay type: cell-based, human; conditions: A549, 48 h
How it was run: as §2

ALK, p-ALK = assay: Western blot of ALK and p-ALK; assay type: cell-based, human; conditions: A549, 48 h
How it was run: (§3)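 A549 cells were exposed to the indicated test compound concentrations for 48 h, then lysed and heat-denatured at 104 °C for 12 min. Protein was quantified by BCA, and equal amounts were resolved by SDS-PAGE onto PVDF. Membranes were blocked 1 h (5% BSA or skim milk), given primary antibody overnight at 4 °C, washed in TBST, given secondary antibody 2 h at room temperature, and imaged by ECL.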

A549 spheroids = assay: 3D spheroid cell inhibition assay; assay type: cell-based, human; conditions: treated every 3 days
How it was run: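 A549 cells seeded at 20 000 cells/well in ultralow-attachment U-bottom wells to form tumor spheroids. Once formed, spheroids were exposed to the indicated concentrations of test compound, renewed every 3 days. Spheroids were photographed under a microscope to document growth and morphology.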

p27, p21, CDK2, p-Rb = assay: Western blot of G1 phase associated proteins; assay type: cell-based, human; conditions: A549, 0.5 to 2.0 μM, 48 h
How it was run: as §3

A549 cells [4] = assay: Annexin V-FITC/PI apoptosis assay, flow cytometry; assay type: cell-based, human; conditions: 48 h, control 2.64%
How it was run: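 A549 cells seeded at 1 × 10^5 per well in 6-well plates and left overnight. They were then treated with test compound for 48 h, collected by PBS rinsing and stained with Annexin V-FITC and PI for 15 min at room temperature in the dark. Apoptotic fractions were read by flow cytometry; mean ± SD, n = 3.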

ALK = assay: Proteome Profiler Human Phospho-RTK Array; assay type: cell-based; conditions: A549, 2.0 μM, 24 h
How it was run: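 A549 cells were treated with test compound (2.0 μM) or left untreated for 24 h, then lysed in buffer with protease and phosphatase inhibitors. Protein was measured by Bradford. Arrays covering 49 phospho-RTKs were blocked for 1 h, then incubated with 450 μg lysate overnight at 4 °C. After three washes, arrays were probed for 2 h with anti-phospho-tyrosine-HRP and developed by chemiluminescence.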

[5] = test system: mitochondrial membrane potential; assay: Mitochondrial membrane potential, JC-1, flow cytometry; assay type: cell-based; conditions: control 19.25%
How it was run: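 Cells in six-well plates were stained with JC-1 working solution, prepared per kit, for 20 min at 37 °C. After a PBS wash, mitochondrial membrane potential was measured by flow cytometry and also viewed by fluorescence microscopy.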

In the case of `CN(C)CCn1cnc2ccc(-c3ccc4sc(NC(=O)Nc5ccc(F)cc5)nc4c3)cc2c1=O` [Compound 38], the “selectivity (fold) H1975 vs BEAS-2B” value (H1975 cells) is reported as 0.92 fold and the “selectivity (fold) A549 vs BEAS-2B” value (A549 cells [1]) is reported as 1.30 fold.
`CCCn1cnc2ccc(-c3ccc4sc(NC(=O)Nc5ccc(F)cc5)nc4c3)cc2c1=O` [Compound 45] was tested, and the cell cycle distribution (A549 cells [2]) was “induced cell cycle arrest at the G1 phase in a concentration-dependent manner”, the p-AKT protein expression (p-PI3K, p-AKT) was “inhibited the protein expression” and the p-PI3K protein expression (p-PI3K, p-AKT) was “inhibited the protein expression”. The Bax level [3] was “increased in a concentration-dependent manner”, the Bcl-2 level [3] was “decreased” and the “cleaved-caspase 9 level” value [3] was “increased in a concentration-dependent manner”. The “phosphorylation level of ALK (Western blot)” value (ALK, p-ALK) was “reduces the phosphorylation levels of ALK”, the “total protein level of ALK (Western blot)” value (ALK, p-ALK) was “decreases the total protein levels of ALK” and the “growth of A549 tumor spheres” value (A549 spheroids) was “can inhibit the growth of tumor spheres”. The CDK2 expression level (p27, p21, CDK2, p-Rb) was “reduced in a concentration-dependent manner”, the p21 expression level (p27, p21, CDK2, p-Rb) was “markedly upregulated in a dose-dependent manner” and the p27 expression level (p27, p21, CDK2, p-Rb) was “markedly upregulated in a dose-dependent manner”. The p-Rb expression level (p27, p21, CDK2, p-Rb) was “reduced in a concentration-dependent manner”, the “annexin V positive cells (Q2-4)” value (A549 cells [4]; A549, 2.0 μM) was 7.13% and the “annexin V positive cells (Q2-4)” value (A549 cells [4]; A549, 4.0 μM) was 20.36%. For the same molecule, the “selectivity (fold) H1975 vs BEAS-2B” value (H1975 cells) was 5.80 fold, the “selectivity (fold) A549 vs BEAS-2B” value (A549 cells [1]) was 7.10 fold and the “phosphorylation level of ALK (Phospho-RTK array)” value (ALK) was “reduced the phosphorylation levels of ALK”. For the same molecule, the “JC-1 M2 fraction (change of Δψm)” value ([5]; 0.25 μM) was 47.72%, the “JC-1 M2 fraction (change of Δψm)” value ([5]; 0.5 μM) was 51.16% and the “JC-1 M2 fraction (change of Δψm)” value ([5]; 1.0 μM) was 60.52%.
For `CC(=O)O[C@H]1C(=O)[C@@]2(C)[C@H]([C@H](OC(=O)c3ccccc3)[C@]3(O)C[C@H](OC(=O)[C@H](O)[C@@H](NC(=O)c4ccccc4)c4ccccc4)C(C)=C1C3(C)C)[C@]1(OC(C)=O)CO[C@@H]1C[C@@H]2O` [paclitaxel, reference compound], the “selectivity (fold) H1975 vs BEAS-2B” value (H1975 cells) was 3.28 fold and the “selectivity (fold) A549 vs BEAS-2B” value (A549 cells [1]) was 0.42 fold.

From PMC11840607 (ACS Omega, 2025)
